Assay results from publication PMC7818638 (ACS Omega, 2021).
≈ marks a conversion by molar mass, not a printed value.

Key:
HepG2 = assay: Antiproliferative; format: cell-based; details: Homo sapiens, HepG2, read-out: HepG2 IC50 ± SD
In short: (§1)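 Test compounds are screened by MTT assay against human hepatoblastoma HepG2 cells and murine BALB/3T3 fibroblasts, with doxorubicin as the reference drug. Dose–response curves are plotted from the results. IC50 is taken as the concentration needed to kill half the cell population. Values are the mean of three independent experiments.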

[1] = system: BALB/3T3 (murine fibroblast); assay: Cytotoxicity toward normal cell line BALB/3T3, MTT assay; format: cell-based; details: for toxicity on the normal cell line (BALAB/3T3): statement in words; for IC50: Mus musculus, BALB/3T3, read-out: BALAB/3T3 IC50 ± SD
In short: as §1

SMILES	IC50 (HepG2)	toxicity on the normal cell line (BALAB/3T3) [1]	IC50 [1]
Cc1c(-c2cc(-c3cn(-c4ccccc4)nc3-c3nnn(-c4cccc([N+](=O)[O-])c4)c3C)c(C#N)c(N)n2)nnn1-c1ccc(Br)cc1 [Compound 7, 2-Amino-6-(1-(4-bromophenyl)-5-methyl-1H-1,2,3-triazol-4-yl)-4-(3-(5-methyl-1-(3-nitrophenyl)-1H-1,2,3-triazol-4-yl)-1-phenyl-1H-pyrazol-4-yl)nicotinonitrile]	1.08 ± 0.94 µg/mL (≈ 1.54 µM)	no toxicity	–
Cc1c(-c2cc(-c3ccco3)c(C#N)c(N)n2)nnn1-c1ccc(Br)cc1 [Compound 9, 2-Amino-6-(1-(4-bromophenyl)-5-methyl-1H-1,2,3-triazol-4-yl)-4-(furan-2-yl)nicotinonitrile]	11.15 ± 0.01 µg/mL (≈ 26.5 µM)	–	–
COc1cc(-c2cc(-c3nnn(-c4ccc(Br)cc4)c3C)nc(N)c2C#N)ccc1O [Compound 8, 2-Amino-6-(1-(4-bromophenyl)-5-methyl-1H-1,2,3-triazol-4-yl)-4-(4-hydroxy-3-methoxyphenyl)nicotinonitrile]	9.65 ± 0.37 µg/mL (≈ 20.2 µM)	–	–
Cc1c(-c2cc(-c3ccccc3)c(C#N)c(N)n2)nnn1-c1ccc(Br)cc1 [Compound 3, 2-Amino-6-(1-(4-bromophenyl)-5-methyl-1H-1,2,3-triazol-4-yl)-4-phenylnicotinonitrile]	17.2 ± 0.83 µg/mL (≈ 40 µM)	–	–
CCOC(=O)c1c(-c2ccccc2)cc(-c2nnn(-c3ccc(Br)cc3)c2C)nc1N [Compound 10, Ethyl 2-Amino-6-(1-(4-bromophenyl)-5-methyl-1H-1,2,3-triazol-4-yl)-4-phenylnicotinate]	23.2 ± 0.45 µg/mL (≈ 48.6 µM)	–	76.72 ± 0.24 µg/mL (≈ 160 µM)
Cc1c(-c2cc(-c3cn(-c4ccccc4)nc3-c3nnn(-c4ccc(Br)cc4)c3C)c(C#N)c(N)n2)nnn1-c1ccc(Br)cc1 [Compound 6, 2-Amino-6-(1-(4-bromophenyl)-5-methyl-1H-1,2,3-triazol-4-yl)-4-(3-(1-(4-bromophenyl)-5-methyl-1H-1,2,3-triazol-4-yl)-1-phenyl-1H-pyrazol-4-yl)nicotinonitrile]	0.64 ± 0.14 µg/mL (≈ 0.873 µM)	no toxicity	–

Further lines, with some results ahead:

IC50 (HepG2)	SMILES	toxicity on the normal cell line (BALAB/3T3) [1]	IC50 [1]
13.24 ± 0.12 µg/mL (≈ 28.3 µM)	CCOC(=O)c1c(-c2ccco2)cc(-c2nnn(-c3ccc(Br)cc3)c2C)nc1N [Compound 16, Ethyl 2-Amino-6-(1-(4-bromophenyl)-5-methyl-1H-1,2,3-triazol-4-yl)-4-(furan-2-yl)nicotinate]	–	–
16.7 ± 0.83 µg/mL (≈ 32.8 µM)	CCOC(=O)c1c(-c2ccc(OC)cc2)cc(-c2nnn(-c3ccc(Br)cc3)c2C)nc1N [Compound 11, Ethyl 2-Amino-6-(1-(4-bromophenyl)-5-methyl-1H-1,2,3-triazol-4-yl)-4-(4-methoxyphenyl)nicotinate]	–	–
6.24 ± 0.71 µg/mL (≈ 8 µM)	CCOC(=O)c1c(-c2cn(-c3ccccc3)nc2-c2nnn(-c3ccc(Br)cc3)c2C)cc(-c2nnn(-c3ccc(Br)cc3)c2C)nc1N [Compound 13, Ethyl 2-Amino-6-(1-(4-bromophenyl)-5-methyl-1H-1,2,3-triazol-4-yl)-4-(3-(1-(4-bromophenyl)-5-methyl-1H-1,2,3-triazol-4-yl)-1-phenyl-1H-pyrazol-4-yl)nicotinate]	–	61.24 ± 0.21 µg/mL (≈ 78.5 µM)
11.3 ± 0.95 µg/mL (≈ 21.6 µM)	CCOC(=O)c1c(-c2ccc(O)c(OC)c2)cc(-c2nnn(-c3ccc(Br)cc3)c2C)nc1N [Compound 15, Ethyl 2-Amino-6-(1-(4-bromophenyl)-5-methyl-1H-1,2,3-triazol-4-yl)-4-(4-hydroxy-3-methoxyphenyl)nicotinate]	–	18.3 ± 1.81 µg/mL (≈ 35 µM)
3.56 ± 0.46 µg/mL (≈ 6.55 µM)	COc1cccc2c1C(=O)c1c(O)c3c(c(O)c1C2=O)C[C@@](O)(C(=O)CO)C[C@@H]3O[C@H]1C[C@H](N)[C@H](O)[C@H](C)O1 [doxorubicin, reference compound]	–	–
9.54 ± 0.05 µg/mL (≈ 12.8 µM)	CCOC(=O)c1c(-c2cn(-c3ccccc3)nc2-c2nnn(-c3cccc([N+](=O)[O-])c3)c2C)cc(-c2nnn(-c3ccc(Br)cc3)c2C)nc1N [Compound 14, Ethyl 2-Amino-6-(1-(4-bromophenyl)-5-methyl-1H-1,2,3-triazol-4-yl)-4-(3-(5-methyl-1-(3-nitrophenyl)-1H-1,2,3-triazol-4-yl)-1-phenyl-1H-pyrazol-4-yl)nicotinate]	–	–
